The values below come from PubChem BioAssay.

Structures are written as SMILES. Calls of active or inactive are those of the source.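 How the source made its calls, unless noted: active means viability loss from added drug above about 55%, and viability with drug at most 40%, in both replicates (limit read from the data, passing the limit was not always enough); inconclusive means both conditions met in only one replicate; inactive means neither replicate meets both conditions.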

Test [1] can be described thus: Her2 expression decrease, cell viability multiplex – SKBR3 breast tumor cells, AlphaScreen, ATP viability, primary screen (AID 461;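 active means Her2 level under about 52% in both replicate screens, with viability over 70% of control, limit read from the data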;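 on Her2 level: lower value means less Her2 protein in the cells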;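 on viability: percent of carrier control wells set as 100% viability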). As to conditions: SKBR3 Her2 protein level, 18-24 h, measured here: SKBR3 viability, ATP luminescence, at 10 µM. Background: In Alpha technology, singlet oxygen from a donor bead excites a nearby acceptor bead.
The target in test [2] is Receptor tyrosine-protein kinase erbB-2 (Homo sapiens) (UniProt P04626). The test is described as above. The settings on record: 18-24 h, at 10 µM, stronger effect = lower value.
Test [3] in a line: reduced viability of SK-BR-3 breast cancer cells – cell-based, 24 h, human, pilot screen (AID 572;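 active means viability at or below 10% of carrier control in both of two separate runs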;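 further: compound exposure lasted between 18 and 24 h rather than exactly 24 h; 100% = carrier-treated control wells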). As to conditions: SK-BR-3 viability, CellTiter-Glo luminescence, at 10 µM, stronger effect = lower value.
The nature of test [4]: HUVEC growth inhibition – cell-based, human, primary screen (AID 575;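 active means viability at or below 30% in both replicate assays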;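 further: 100% = median of untreated cell wells with 0.1% DMSO on each plate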). The settings on record: HUVEC proliferation, CellTiter-Glo luminescence, 72 h; at 10 µM; stronger effect = lower value. An outline of the steps:
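system = HUVEC primary cells | amount = 1250 cells/well | buffer or medium = supplemented EBM, 2% fetal bovine serum | dosing = single-point 10 µM, DMSO 0.1% final | times = 72 h compound incubation | detection = CTG luminescence | read-out = % viability relative to median vehicle-well signal on each plate | control set = vehicle and MePR control wells | format = collagen-coated 384-well format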
(In general: In ATP-based viability assays light output follows the ATP content of the culture.)

Test [5] can be described thus: H69AR cell proliferation blockers – human, duplicate replicates, primary screen (AID 580;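 active means viability at or under a set limit in both replicates, limit being median viability minus 3 SD, cut at about 48% in these data, passing the limit was not always enough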;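 further: 100% = mean luminescence of untreated wells and 0% = no signal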). As to conditions: H69AR lung tumor cells viability, ATP luminescence, 72 h; at 10 µM; stronger effect = lower value.
A short description of test [6]: MRP1 drug-resistance reversers in H69AR cells – cell-based, doxorubicin co-treatment, pilot screen (AID 601). The settings on record: CellTiter-Glo, 72 h, at 10 µM; for differential viability (reversal): stronger effect = higher value.
Test [7] is described as follows: yeast transport mutant growth inhibition pilot in 384-well plates, post-Golgi transport modulator project (AID 636; in the data active means inhibition above about 31%). As to conditions: absorbance 615 nm, about 18 h, stronger effect = higher value.
The nature of test [8]: growth suppression of yeast trafficking mutant, preliminary HTS, modulators of trafficking downstream of Golgi apparatus project, 1536-format plate, OD 615 nm (AID 637; in the data active means inhibition above about 30%). As to conditions: yeast transport mutant growth, absorbance 615 nm, 18 h; stronger effect = higher value.
Setting [9] is: H69AR cells + 2 uM doxorubicin, measured here: viability with 2 uM doxorubicin, stronger effect = lower value.
Setting [10] is: H69AR cells, compound alone cytotoxicity.

Sequence of Receptor tyrosine-protein kinase erbB-2 (Homo sapiens) (P04626 whole entry, looked up): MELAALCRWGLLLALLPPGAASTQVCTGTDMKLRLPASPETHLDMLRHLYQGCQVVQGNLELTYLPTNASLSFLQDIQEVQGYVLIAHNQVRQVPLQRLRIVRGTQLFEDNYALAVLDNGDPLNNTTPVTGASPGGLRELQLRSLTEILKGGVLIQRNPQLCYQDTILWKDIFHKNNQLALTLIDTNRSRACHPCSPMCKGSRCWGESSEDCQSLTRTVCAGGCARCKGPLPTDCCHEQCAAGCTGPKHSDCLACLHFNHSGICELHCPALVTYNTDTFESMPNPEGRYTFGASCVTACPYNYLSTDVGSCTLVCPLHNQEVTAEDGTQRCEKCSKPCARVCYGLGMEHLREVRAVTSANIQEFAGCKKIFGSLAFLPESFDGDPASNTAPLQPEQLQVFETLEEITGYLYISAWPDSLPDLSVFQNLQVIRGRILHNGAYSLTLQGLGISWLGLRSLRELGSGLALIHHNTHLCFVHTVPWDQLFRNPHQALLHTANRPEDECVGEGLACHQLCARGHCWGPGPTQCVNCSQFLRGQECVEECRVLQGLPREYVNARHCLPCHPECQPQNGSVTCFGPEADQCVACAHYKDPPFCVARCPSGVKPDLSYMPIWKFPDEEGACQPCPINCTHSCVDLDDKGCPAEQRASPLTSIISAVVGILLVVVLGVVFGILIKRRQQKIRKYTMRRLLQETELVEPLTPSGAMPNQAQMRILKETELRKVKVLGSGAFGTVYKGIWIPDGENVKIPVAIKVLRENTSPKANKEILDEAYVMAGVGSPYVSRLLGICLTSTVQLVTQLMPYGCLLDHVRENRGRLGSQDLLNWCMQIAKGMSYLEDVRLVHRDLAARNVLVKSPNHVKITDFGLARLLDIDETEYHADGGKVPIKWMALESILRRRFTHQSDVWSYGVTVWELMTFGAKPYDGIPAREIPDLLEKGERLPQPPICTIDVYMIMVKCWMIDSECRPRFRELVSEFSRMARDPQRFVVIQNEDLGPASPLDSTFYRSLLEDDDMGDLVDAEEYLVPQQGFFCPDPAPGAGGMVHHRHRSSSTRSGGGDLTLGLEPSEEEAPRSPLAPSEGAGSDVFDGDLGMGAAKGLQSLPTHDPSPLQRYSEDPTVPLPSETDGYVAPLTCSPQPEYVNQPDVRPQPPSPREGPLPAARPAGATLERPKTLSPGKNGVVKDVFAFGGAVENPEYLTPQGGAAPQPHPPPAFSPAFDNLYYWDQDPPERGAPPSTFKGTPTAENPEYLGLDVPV

In the case of `CCCCOC(=O)CNc1nnc(SCC(=O)OCC)[nH]c1=O`, the viability is 114% in test [1]; 114% (inactive) in test [3]; 74.8% (inactive) in test [4]; 98.6% (inactive) in test [5]; 86.9% in test [6] (setting [9]); 98.6% in test [6] (setting [10]). For the same compound, the Her2 level in test [2] was 87% (inactive). Also, in test [6] (H69AR cells + 2 uM doxorubicin), the differential viability (reversal) is 11.7% (inactive). Besides, the inhibition in test [7] is -0.91% (inactive); in test [8] it was -3.81% (inactive).
`CCOC(=O)C1CCCN(CCCc2ccccc2)C1` (stereo not given): the viability is 104% in test [1]; 104% (inactive) in test [3]; 105% (inactive) in test [4]; 90.8% (inactive) in test [5]; 87.6% in test [6] (setting [9]); 90.8% in test [6] (setting [10]). In test [2], the Her2 level is 91% (inactive). Also, the differential viability (reversal) in test [6] (H69AR cells + 2 uM doxorubicin) was 3.21% (inactive). The inhibition in test [7] was -5.47% (inactive); in test [8], -1.9% (inactive).
Consider `CCOC(=O)CSC1=Nc2ccccc2C2=NC(CC(=O)NCc3ccc(OC)cc3)C(=O)N12` (stereo not given), for which the viability in test [1] was 117%; in test [3], 117% (inactive); in test [4] it was 83% (inactive); in test [5] it was 99.7% (inactive); in test [6] (setting [9]) it was 97.3%; in test [6] (setting [10]), 99.7%. The Her2 level in test [2] was 89% (inactive). Besides, the differential viability (reversal) in test [6] (H69AR cells + 2 uM doxorubicin) is 2.4% (inactive). In addition, the values for the inhibition in test [7] and in test [8] were -4.21% (inactive) and -1.27% (inactive), respectively.
`CCc1nccn1S(=O)(=O)c1ccc(C)c(C)c1`: the viability is 119% in test [1]; 119% (inactive) in test [3]; 96.7% (inactive) in test [4]; 99.6% (inactive) in test [5]; 86.9% in test [6] (setting [9]); 99.6% in test [6] (setting [10]). Further, the Her2 level in test [2] was 92.5% (inactive). Further, the differential viability (reversal) in test [6] (H69AR cells + 2 uM doxorubicin) is 12.7% (inactive). Also, the inhibition is -4.86% (inactive) in test [7] and 16.2% (inactive) in test [8].
As to `CCN1CCCC1CNC(=O)CS(=O)(=O)Cc1nc(-c2ccccc2C)oc1C` (stereo not given), the viability in test [1] was 97%; in test [3] it was 97% (inactive); in test [4] it was 83% (inactive); in test [5], 88.1% (inactive); in test [6] (setting [9]), 88.1%; in test [6] (setting [10]), 88.1%. For the same compound, the Her2 level in test [2] was 92.5% (inactive). In addition, the differential viability (reversal) in test [6] (H69AR cells + 2 uM doxorubicin) was 0.015% (inactive). Also, the inhibition in test [7] is -3.6% (inactive); in test [8], 1.64% (inactive).
With `CC1=NC(Nc2nc(C)c3ccccc3n2)=NC(C)(C)C1`, the viability in test [1] is 78.5%; in test [3], 78.5% (inactive); in test [4], 74.3% (inactive); in test [5] it was 62.4% (inactive); in test [6] (setting [9]), 77%; in test [6] (setting [10]), 62.4%. Further, the Her2 level in test [2] was 72.5% (inactive). The differential viability (reversal) in test [6] (H69AR cells + 2 uM doxorubicin) was -14.6% (inactive). For the same compound, the figures for the inhibition in test [7] and in test [8] were -0.39% (inactive) and -7.38% (inactive), respectively.
In the case of `COc1ccc(OC(C)C(=O)N2CC(C)OC(C)C2)cc1` (stereo not given), the viability is 100% in test [1]; 100% (inactive) in test [3]; 97.3% (inactive) in test [4]; 100% (inactive) in test [5]; 101% in test [6] (setting [9]); 100% in test [6] (setting [10]). The Her2 level in test [2] was 102% (inactive). In addition, in test [6] (H69AR cells + 2 uM doxorubicin), the differential viability (reversal) is -1.02% (inactive). The inhibition in test [7] is -5% (inactive); in test [8] it was 0.16% (inactive).
Take `CC(=O)c1c(C)oc2ccc(NS(=O)(=O)c3ccc(O)c(C(=O)O)c3)cc12`: the viability in test [1] is 92%; in test [3], 92% (inactive); in test [4] it was 105% (inactive); in test [5] it was 94% (inactive); in test [6] (setting [9]), 90.9%; in test [6] (setting [10]), 94%. The Her2 level in test [2] is 78.5% (inactive). Further, in test [6] (H69AR cells + 2 uM doxorubicin), the differential viability (reversal) is 3.09% (inactive). For the same compound, the inhibition in test [7] was -6.22% (inactive); in test [8], 0.79% (inactive).
With `CCn1c(SCC(=O)c2ccc3c(c2)OCCO3)nnc1-c1ccco1`, the viability was 102% in test [1]; 102% (inactive) in test [3]; 111% (inactive) in test [4]; 98.6% (inactive) in test [5]; 97.9% in test [6] (setting [9]); 98.6% in test [6] (setting [10]). For the same compound, the Her2 level in test [2] is 95% (inactive). Also, the differential viability (reversal) in test [6] (H69AR cells + 2 uM doxorubicin) is 0.66% (inactive). Besides, the values for the inhibition in test [7] and in test [8] were -4% (inactive) and -0.65% (inactive), respectively.
Turning to `CSCSC1=C(C#N)C(c2ccc(Cl)cc2)C(C(C)=O)=C(C)N1` (stereo not given), the viability in test [1] is 106%; in test [3] it was 106% (inactive); in test [4], 64.3% (inactive); in test [5], 75.2% (inactive); in test [6] (setting [9]), 80.6%; in test [6] (setting [10]) it was 75.2%. Besides, in test [2], the Her2 level was 94.5% (inactive). Besides, in test [6] (H69AR cells + 2 uM doxorubicin), the differential viability (reversal) was -5.35% (inactive). For the same compound, the inhibition was -5.32% (inactive) in test [7] and 1.31% (inactive) in test [8].
Consider `Cc1cc(C)nc(SCC(=O)Nc2ncc3c(n2)CCCC3=O)n1`, for which the viability is 98.5% in test [1]; 98.5% (inactive) in test [3]; 99% (inactive) in test [4]; 112% (inactive) in test [5]; 99.3% in test [6] (setting [9]); 112% in test [6] (setting [10]). Also, the Her2 level in test [2] was 93.5% (inactive). Further, in test [6] (H69AR cells + 2 uM doxorubicin), the differential viability (reversal) is 12.5% (inactive). For the same compound, the inhibition in test [7] was -1.17% (inactive); in test [8], -4.13% (inactive).
Take `CC(=O)Nc1c2c(nn1-c1ccc(C)cc1C)CSC2`: the viability in test [1] was 109%; in test [3], 109% (inactive); in test [4] it was 101% (inactive); in test [5], 90.7% (inactive); in test [6] (setting [9]) it was 93.2%; in test [6] (setting [10]), 90.7%. For the same compound, the Her2 level in test [2] is 113% (inactive). For the same compound, the differential viability (reversal) in test [6] (H69AR cells + 2 uM doxorubicin) is -2.51% (inactive). For the same compound, the inhibition in test [7] is -1.17% (inactive); in test [8], -2.54% (inactive).
`O=C(CSc1nnnn1C1CCCCC1)N1CCc2ccccc21`: the viability was 91% in test [1]; 91% (inactive) in test [3]; 60.9% (inactive) in test [4]; 87.1% (inactive) in test [5]; 90.2% in test [6] (setting [9]); 87.1% in test [6] (setting [10]). The Her2 level in test [2] is 82.5% (inactive). Besides, the differential viability (reversal) in test [6] (H69AR cells + 2 uM doxorubicin) was -3.15% (inactive). Moreover, the figures for the inhibition in test [7] and in test [8] were -3.87% (inactive) and -2.79% (inactive), respectively.
As to `Cn1c(CN2CCOCC2)nc2cc(NC(=O)c3ccccc3Cl)ccc21`, the viability in test [1] was 102%; in test [3], 102% (inactive); in test [4], 92% (inactive); in test [5], 97.1% (inactive); in test [6] (setting [9]), 99.5%; in test [6] (setting [10]) it was 97.1%. Further, the Her2 level in test [2] is 103% (inactive). For the same compound, in test [6] (H69AR cells + 2 uM doxorubicin), the differential viability (reversal) was -2.36% (inactive). For the same compound, the inhibition in test [7] was -3.55% (inactive); in test [8] it was -2.42% (inactive).

For orientation: viability means a read-out of living cells in per cent, often relative to untreated cells. As usually defined, the inhibition is the change of the read-out against control, counted positive when it falls.
